Rows were chosen to be rich in hits. Some 3.7% of all compounds tested hit in one or more screens of this group.
PKD1 inh – inhibitors of human PKD1 kinase, biochemical, fluorescence polarization; Serine/threonine-protein kinase D1 (Homo sapiens), Q15139; PKD1 kinase fluorescence polarization assay; inhibition, % (test concentration not listed); actives 0.056% (n = 200,000); in the data active = inhibition above about 50%
KCC2 mod – KCC2 cotransporter modulators, thallium flux, primary screen, cell-based, HEK293 KCC2, FluoZin-2 fluorescence, MLSMR; Solute carrier family 12 member 5 (Homo sapiens), Q9H2X9; KCC2 cells, thallium flux FluoZin-2 fluorescence; B-score of Tl+ flux slope (higher = more flux/activation; lower = inhibition) at 10 µM; actives 2.2% (n = 190,000); AID 1456, 2008;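 active = thallium flux slope and its plate-corrected score both differing from the plate sample mean at a set confidence after two filtering rounds, in either direction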;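 note: slope of fluorescence scaled to starting intensity during 10 to 20 s after thallium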
ROMK primary – ROMK potassium channel modulators, primary screen, cell-based, thallium flux, MLSMR library. ATP-sensitive inward rectifier potassium channel 1 (Homo sapiens), P48048. Tet-inducible ROMK, thallium flux fluorescence; actives lie on both sides. B-score at 10 µM. actives 2% (n = 130,000);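 active = signal ratio slope over the read window, or its plate-corrected B-score, at least 3 SD from the plate mean, either direction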;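 note: B-score of the F/F0 ratio slope over 7 to 12 s after thallium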
Arbovirus anti – antivirals against arbovirus infection, primary screen, cell-based, full library, 10K replicate subset; arbovirus infection cell-based antiviral screen; inhibition, % at 10 µM; actives 0.37% (n = 200,000); AID 1251, 2008; in the data active = inhibition above about 30%
Calpain2 inh – inhibitors of pig calpain II, primary screen, biochemical, fluorogenic peptide substrate, 1536-well. purified calpain II, 30 min. inhibition, % at 16 µM. actives 0.37% (n = 220,000). AID 1236, 2008;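 active = inhibition above about 50%, limit read from the data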
MDM2 E3 inh – MDM2-luciferase reporter signal enhancers, primary screen, MDM2 E3 ligase inhibitor project, cell-based, luminescence, 1536-well; E3 ubiquitin-protein ligase Mdm2 (Homo sapiens), Q00987; cell-based MDM2 ubiquitination luciferase reporter, 2 h; 0 = plate control, 100 = twice control, blank-subtracted; signal enhancement, % at 5 µM; actives 0.11% (n = 210,000); AID 1230, 2008;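 active = signal enhancement of 30% or more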;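 note: luminescence tracks abundance of the self-degrading MDM2-luciferase fusion protein; higher signal means inhibition of MDM2 E3 ligase activity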
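Timing – 2 h compound exposure at 37 °C · Assay system – mammalian cells stably expressing self-ubiquitinating, self-degrading MDM2 E3–luciferase fusion · Amount – 2000 cells seeded into each well · Measure – % luminescence enhancement versus blank-corrected plate control mean · Measured by – SteadyLite luminescence, 15 min reagent step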
Large screens that a line does not name were inactive.

COc1ccc(C)cc1NC(=O)COC(=O)C1CC1	none
CCCc1nn2c(N)c(/C=C3\C=Nc4ccccc43)c(=O)nc2s1	Arbovirus anti 71
COc1ccc(C2(O)CCN(C(=O)Cc3cccnc3)CC2)cc1	none
COCCNC(=O)CSc1nc2cc(OC)c(OC)cc2c(=O)n1CCc1ccc(S(N)(=O)=O)cc1	none
O=C(Nc1ccncc1)c1sc2ccccc2c1Cl	none
CCC1=NC(c2ccc(Br)cc2)N(O)C1(C)C (stereo unspecified)	none
CCC1CCCCN1C(=S)NC(=O)c1ccc([N+](=O)[O-])cc1 (stereo unspecified)	KCC2 mod 46 (no result: ROMK primary)
CSC1=NC(NCCCO)c2c(sc3c2CC(C)(C)OC3)N1 (stereo unspecified)	none (no result: KCC2 mod)
Cc1ccnc(NC(=O)CSc2ccccn2)c1	none (no result: PKD1 inh, KCC2 mod, ROMK primary, Arbovirus anti)
Cc1cc(C)nc(S/C=C/C(=O)c2ccc(F)cc2)n1	MDM2 E3 inh 59 (no result: PKD1 inh, ROMK primary, Arbovirus anti)
CCOc1cc(N2CCOCC2)c(OCC)cc1NC(=O)COC(=O)[C@@H]1CCCN1S(=O)(=O)c1ccccc1F	none
CCN(CC)c1ccc(C(=O)NNC(=O)CCl)cc1	Calpain2 inh 69
Nc1nonc1-c1noc(CCCCCN2C(=O)c3ccccc3C2=O)n1	Calpain2 inh 51.2 (no result: ROMK primary)
CCOc1ccc(NC(=S)NCCCN2CCOCC2)cc1	MDM2 E3 inh 34 (no result: ROMK primary)
Cc1cccc2cc(CNCc3ccccc3)c(Cl)nc12	none
CC(C)Cc1nn2c(N)c(/C=C3\C=Nc4ccccc43)c(=O)nc2s1	Arbovirus anti 37
Cc1ccc(/C=N/n2c(COc3ccccc3)n[nH]c2=S)s1	KCC2 mod 15.8 (no result: ROMK primary)
Cc1noc(C)c1COc1ccc(C(=O)OCc2nnc(-c3ccc(Cl)cc3)o2)cc1	Calpain2 inh 51 (no result: ROMK primary)
Cn1c(O)c(N=Nc2nc(-c3ccccc3)cs2)c2ccccc21	KCC2 mod 52, ROMK primary 2.8
C/C(=N\NC(=O)C(=O)Nc1cc(C)ccc1C)c1ccncc1	none (no result: PKD1 inh, Arbovirus anti)
O=C(NCC1CCCCC1)c1cccc(S(=O)(=O)NCc2cccnc2)c1	none
COC(=O)[C@@]1(Cc2ccc(OC)cc2)[C@@H]2C(=CC(=O)[C@H]2CC(=O)C(=O)N(C)C)CN1C(=O)c1ccccc1	none (no result: MDM2 E3 inh)
O=C(CNC(=S)N(Cc1ccccc1)Cc1ccccc1F)NCc1ccccc1	Calpain2 inh 54
Cc1cc2cc(C)c(SCC(=O)NCc3ccco3)nc2cc1C	MDM2 E3 inh 31 (no result: KCC2 mod, ROMK primary)
O=C(NCc1cccs1)c1cnc2sccn2c1=O	none (no result: ROMK primary)
CCOC(=O)[C@H]1O[C@@H]1C(=O)N[C@@H](CC(C)C)C(=O)NCCC(C)C	Calpain2 inh 96.8 (no result: PKD1 inh, ROMK primary, MDM2 E3 inh)
c1ccc(-c2ccc(C(c3ccccc3)n3ccnc3)cc2)cc1 (stereo unspecified)	Calpain2 inh 53 (no result: ROMK primary, MDM2 E3 inh)
CN(Cc1ncc[nH]1)C(=O)CC1C(=O)NCCN1Cc1c(F)cccc1Cl (stereo unspecified)	none
Cc1nc2ccc([N+](=O)[O-])cc2[nH]1	none
COC(=O)CCN(C(=O)c1ccc(N2CCCC2)c([N+](=O)[O-])c1)c1ccccn1	none
O=[N+]([O-])c1cc(C(F)(F)F)ccc1NCCNC(=S)Nc1ccc(Cl)cc1	Calpain2 inh 52 (no result: KCC2 mod, ROMK primary)
CCCN(CCC)C(=O)CC(c1ccccc1)c1cc(Br)ccc1O (stereo unspecified)	Calpain2 inh 74 (no result: KCC2 mod)
O=c1oc(-c2cccs2)nc2c1cnn2-c1ccccc1	none (no result: ROMK primary)
O=C(NCc1ccccn1)c1ccccc1-c1ccccc1	none
CCn1c(SCC(=O)Nc2ccc(OC)cc2)nc2nc3c(cc2c1=O)CCCC3	none (no result: PKD1 inh, Arbovirus anti)
CCCc1c(C)nn(C(=O)/C(C#N)=N/Nc2ccccc2[N+](=O)[O-])c1C	none
O=c1ccnc2n1COCS2	none (no result: PKD1 inh, ROMK primary, Arbovirus anti)
Cc1cc(/C=C2\SC(=S)NC2=O)c(C)n1-c1ccc(O)cc1	KCC2 mod -5.5, ROMK primary -4.4 (no result: PKD1 inh, Arbovirus anti)
Oc1c(Br)cc(C2N=C(c3ccccc3)NO2)cc1Br (stereo unspecified)	Arbovirus anti 33.1 (no result: ROMK primary)
O=C(CSc1ncnc2c1cnn2-c1ccc(Cl)cc1)NCc1ccc2c(c1)OCO2	KCC2 mod 20.8 (no result: ROMK primary)
CCc1nc(SCC(=O)N2c3ccccc3CC2C)c2c(C)c(C)sc2n1 (stereo unspecified)	none (no result: ROMK primary)
Cc1ccc(Nc2nnc(SCC(=O)Nc3cccnc3Cl)s2)cc1C	none
Cc1nnc(Nc2ccc(Cl)c(C(F)(F)F)c2)[nH]c1=O	none
CCOC(=O)c1nn(-c2cccc(Cl)c2)c2nc(Nc3ccccc3)cc(=O)n12	Arbovirus anti 34
O=C(Nc1cc(Sc2ccccn2)cc([N+](=O)[O-])c1)c1cccc(F)c1	Calpain2 inh 53
COC(=O)C1C(=O)c2c([nH]c(C(=O)OCC3CCCO3)c2C)CC1C (stereo unspecified)	none (no result: ROMK primary)
CS(=O)(=O)N1CCc2cc(NC(=O)c3ccc(Cl)cc3Cl)ccc21	Calpain2 inh 50.4
CSC1=NSC2=NC(=O)/C(=C/c3coc4ccccc4c3=O)C(=N)N12	none (no result: ROMK primary)
O=C1NC2(CCCc3ccccc32)C(=O)N1Cc1nnc(-c2ccccc2Br)o1 (stereo unspecified)	none
CC1(C)c2cc(Cl)ccc2-n2c1cc(O)c(-c1ccccc1)c2=O	none (no result: PKD1 inh, Arbovirus anti)
S=c1nc(C2CCCCC2)[nH]c2ccccc12	KCC2 mod 86, ROMK primary 3.1
[O-][n+]1onc2c3ccnnc3ccc21	none (no result: ROMK primary)
COC(=O)Cc1c(O)ccn(Cc2ccc(F)cc2)c1=O	ROMK primary 1
CCOC(=O)c1nc2sc(C)c(C)c2c(=O)[nH]1	none
Cc1cccc(NC(=S)NC(=O)c2cc(-c3ccccc3)nc3ccccc23)c1	KCC2 mod 8.5 (no result: ROMK primary)
O=C(Nc1cc(Sc2nc3ccccc3s2)cc([N+](=O)[O-])c1)c1ccccc1	none (no result: ROMK primary)
O=C(O)CSc1nnc(CNc2cccc(C(F)(F)F)c2)n1Cc1ccco1	Arbovirus anti 34 (no result: ROMK primary)
S=c1[nH]nc(-c2ccccn2)n1/N=C/c1ccc(Br)s1	KCC2 mod 25.8 (no result: ROMK primary)
Cc1ccc(C(=O)NCc2ccco2)cc1S(=O)(=O)N1CCCCC1	none (no result: ROMK primary)

Assay outcomes from PubChem.
